hERG rescue: compounds protecting human hERG from proarrhythmic drug block | Q12809 | CHO-hERG, FluxOR thallium flux, dofetilide IC70 present | activation (rescue from dofetilide block), less the hit threshold, % at 10 µM | 310,000 tested, 0.51% active;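 active = activation above the mean of controls blocked by dofetilide plus 5 SD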;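 note: thallium influx through hERG after potassium depolarization seen as dye fluorescence rise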
KCNQ1 block: inhibitors of human KCNQ1 potassium channel. 310,000 tested, 1.3% active. B-score at 10 µM. CHO-K1 KCNQ1, FluxOR thallium flux fluorescence; hits give high values. P51787;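 active = compounds whose thallium flux B-score, printed positive for inhibition, exceeds three library SD while starting fluorescence stays within three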;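 note: channel opened by potassium depolarization with thallium stimulus after 20 min compound exposure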
Target sequence (P51787 whole entry, looked up): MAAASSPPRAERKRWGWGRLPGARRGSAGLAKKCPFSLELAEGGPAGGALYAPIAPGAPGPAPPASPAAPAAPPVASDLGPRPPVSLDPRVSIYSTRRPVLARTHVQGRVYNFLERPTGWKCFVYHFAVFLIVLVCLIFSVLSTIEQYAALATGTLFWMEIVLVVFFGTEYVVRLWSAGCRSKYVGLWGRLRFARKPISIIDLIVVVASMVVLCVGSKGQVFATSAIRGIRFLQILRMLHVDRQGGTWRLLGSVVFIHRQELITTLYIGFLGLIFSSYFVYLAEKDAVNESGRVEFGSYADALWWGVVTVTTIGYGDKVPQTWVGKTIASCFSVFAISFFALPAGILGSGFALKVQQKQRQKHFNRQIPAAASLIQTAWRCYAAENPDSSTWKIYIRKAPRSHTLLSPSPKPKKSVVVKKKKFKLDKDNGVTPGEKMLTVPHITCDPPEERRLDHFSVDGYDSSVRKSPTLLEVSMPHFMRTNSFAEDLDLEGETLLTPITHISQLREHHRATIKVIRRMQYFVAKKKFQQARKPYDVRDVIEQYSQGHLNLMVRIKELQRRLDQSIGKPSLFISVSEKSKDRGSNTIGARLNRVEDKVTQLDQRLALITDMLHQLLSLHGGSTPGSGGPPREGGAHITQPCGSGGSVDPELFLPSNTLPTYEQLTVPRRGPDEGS
KCNQ1 pot: human KCNQ1 channel potentiation or activation; P51787; CHO-K1 KCNQ1, thallium flux FluxOR fluorescence; hits give high values; B-score at 10 µM; 310,000 tested, 0.35% active; AID 2648;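 active = fluorescence ratio B-score, a plate-corrected score, at least three library SD, with initial intensity B-score within 5 SD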
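Medium – assay buffer, equal DMSO in all wells · Material – CHO-K1 cell line with stable KCNQ1 potassium channel expression · Signal – kinetic FluxOR thallium fluorescence, 10-s 1-Hz baseline, 110-s post-stimulus read · Compound – single concentration per compound, DMSO matched to controls · Schedule – 37 °C overnight plating, 90-min dark dye load, 20-min compound pretreatment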
Kir21 inh: blocks the mouse Kir2.1 inward-rectifier potassium channel | P35561 | HEK293-Kir2.1, FluxOR thallium flux fluorescence; hits give low values | B-score at 10 µM | 310,000 tested, 0.85% active | AID 1672;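 active = fluorescence ratio B-score at or below minus 3 SD of library scores, with starting-brightness B-score within 2 SD, cut at about -4.2 in these data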;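 note: channel flux triggered by added potassium and thallium sulfate stimulus; B-score of peak minus minimum fluorescence over baseline after thallium stimulus; more negative B-score means stronger Kir2.1 block with less thallium influx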
KCNK9 block: inhibitors of human KCNK9 two-pore domain potassium channel. Q9NPC2. HEK293 KCNK9, FluxOR thallium flux fluorescence; hits give low values. B-score at 10 µM. 310,000 tested, 1.2% active. AID 488922;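 active = ratio B-score over 3 SD below the library mean, with starting fluorescence within 5 SD of its mean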;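 note: negative B-score means less thallium flux so channel inhibition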
KCNK3 inh: human KCNK3 channel inhibition, primary screen | O14649 | CHO-KCNK3 thallium flux, FluxOR fluorescence; hits give low values | B-score at 10 µM | 340,000 tested, 0.84% active;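 active = B-score under library mean minus 4 SD, starting fluorescence ratio at most library mean plus 5 SD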;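 note: more negative B-score means stronger inhibition of thallium flux through KCNK3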
KCNK3 inh conf: confirmation of human KCNK3 two-pore domain potassium channel inhibitors | shares compounds with KCNK3 inh | CHO-KCNK3 thallium flux, FluxOR fluorescence; 0% buffer, 100% carvedilol maximal block | ratio percent of control, % at 10 µM | 2,400 tested, 99% active | AID 651638;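 active = ratio percent of control, averaged over triplicates, above buffer control mean plus 5 SD, cut at about 64% in these data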;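 note: ratio is the fluorescence rise from min to max over baseline after thallium stimulus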
KCNK3 uninduced: activity in cells without induced KCNK3 expression. shares compounds with KCNK3 inh. non-induced KCNK3 parental cells, FluxOR thallium flux; hits give low values. thallium flux ratio (lower = more inhibition) at 10 µM. 2,400 tested, 40% active. AID 651747;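 active = thallium flux ratio, averaged over three wells, more than 5 SD below the buffer control mean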;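 note: host cells are CHO cells without KCNK3 induction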
Of the large screens only hits and unclear results are named; the others gave an inactive call (follow-up assays come after a bar, where shown). Hits are enriched below; roughly 3.7% of the tested compounds scored in any of these assays.

Cc1c(C(=O)NC2=NCCS2)cccc1[N+](=O)[O-]	none
COc1ccccc1-n1c(-c2ccccc2)c[nH]c1=S	none
COC(=O)C1=C(C)N=C2SC(C)C(=O)N2C1c1ccc(C(=O)OC)cc1 (stereo not given)	KCNK3 inh -8.71 | KCNK3 inh conf 105.7 | KCNK3 uninduced inactive
Cc1ccc2oc(=O)n(CCCOc3ccccc3C)c2c1	KCNK3 inh -11 | KCNK3 inh conf 121 | KCNK3 uninduced 0.14
C=CCc1c(C)nc2c(-c3ccccc3)cnn2c1N1CCOCC1	none
CCC(CC)C(=O)Nc1cccc(C(=O)Nc2ccc3c(c2)OCO3)c1	KCNK9 block -7.6, KCNK3 inh -12 | KCNK3 inh conf 92 | KCNK3 uninduced inactive
FC(F)(F)c1cccc(NC(=S)NC2CCCC2)c1	none
Cc1ccc(NC(=O)C(=O)NCC2CCCN2S(=O)(=O)c2cccs2)c(C)c1 (stereo not given)	none
COc1ccc(CC(=O)Nc2nc3ccccc3[nH]2)cc1	none
Cc1cc(Cl)ccc1NC(=S)NCc1ccccc1	KCNK3 inh -9.54 | KCNK3 inh conf 87.0 | KCNK3 uninduced inactive
O=C(Cc1cccc(NC(=O)C2CCCN(C(=O)C3CC3)C2)c1)Nc1cccc(C(=O)N2CCOCC2)c1 (stereo not given)	none (no result: hERG rescue, KCNQ1 block, KCNQ1 pot, Kir21 inh, KCNK9 block)
Cc1nn2c(NC(C)C)c3c(nc2c1-c1ccccc1)CCC3	KCNK3 inh -8.9 | KCNK3 inh conf 94 | KCNK3 uninduced inactive
Cc1nn(-c2ccc3ccccc3c2)c(=O)c2ccccc12	KCNK3 inh -8.93 | KCNK3 inh conf 91.7 | KCNK3 uninduced inactive
N#Cc1ccccc1S(=O)(=O)N1CCN(C(=O)Cc2coc3cc(O)ccc23)CC1	KCNK3 inh -12 (no result: hERG rescue, KCNQ1 block, KCNQ1 pot, Kir21 inh, KCNK9 block) | KCNK3 inh conf inactive | KCNK3 uninduced inactive
COc1ccc(O)c(C(=O)c2cnn(-c3ccc(Cl)cc3)c2)c1	KCNK3 inh -11.6 | KCNK3 inh conf 91.7 | KCNK3 uninduced inactive
CCCCc1nc2ccccc2c(C(=O)O)c1C	none
CCCc1cc(C(=O)Nc2cc(OC)ccc2OC)cs1	KCNK3 inh -10 | KCNK3 inh conf 130 | KCNK3 uninduced 0.15
CC(C)c1nnc(NC(=O)CCS(=O)(=O)c2ccccc2)s1	none
Nc1[nH]c2cc([N+](=O)[O-])ccc2c1-c1ccccn1	KCNK3 inh -10 | KCNK3 inh conf 115 | KCNK3 uninduced 0.14
CC(=O)c1ccc(S(=O)(=O)Nc2ccc(C(=O)NCCCn3ccnc3)cc2)cc1	none (no result: hERG rescue, KCNQ1 block, KCNQ1 pot, Kir21 inh, KCNK9 block)
CCOc1ccccc1NC(=O)C(NCCc1ccc(OC)cc1)c1ccccc1 (stereo not given)	KCNQ1 block 6, KCNK3 inh -10 | KCNK3 inh conf 132 | KCNK3 uninduced 0.13
CCOc1ccc(NS(=O)(=O)c2ccc3c(c2)N(C(C)=O)CCS3)cc1	none
Cc1cc(C)c(S(=O)(=O)N2CCc3ccccc32)c(C)c1	KCNQ1 block 6, KCNK3 inh -12.7 | KCNK3 inh conf 115.0 | KCNK3 uninduced 0.134
CCc1nc(N2CCN(C(=S)NCCCOC)CC2)c2c3c(sc2n1)CCCC3	KCNK3 inh -8.9 | KCNK3 inh conf 95 | KCNK3 uninduced 0.15
CCC1Cc2c(nc(N)c3c(N)nc(N4CCCCC4)c(C#N)c23)O1 (stereo not given)	KCNK3 inh -9.6 | KCNK3 inh conf 97 | KCNK3 uninduced inactive
CCOCCCn1c(=NC(=O)c2cccs2)c(C#N)cc2c(=O)n3ccccc3nc21	none
Cc1ccc(C(=O)NCC(c2ccc(F)cc2)N2CCOCC2)cc1S(=O)(=O)N1CCOCC1 (stereo not given)	none (no result: hERG rescue, KCNQ1 block, KCNQ1 pot, Kir21 inh, KCNK9 block)
O=C(Nc1ncc(Cc2ccccc2)s1)C1COc2ccccc2O1 (stereo not given)	none
O=C(CO/N=C/c1cccc([N+](=O)[O-])c1)Nc1ccc2ccccc2c1	KCNK3 inh -9.2 | KCNK3 inh conf 98 | KCNK3 uninduced inactive
Cc1ccc(S(=O)(=O)/N=C2/NC(=O)/C(=C\c3ccccc3)S2)cc1	none (no result: hERG rescue, KCNQ1 block, KCNQ1 pot, Kir21 inh, KCNK9 block)
CSc1ccccc1NC(=O)c1cc(-c2cccnc2)nc2ccc(Br)cc12	KCNK3 inh -13 | KCNK3 inh conf 109 | KCNK3 uninduced 0.15
O=C(NC1CCCCC1)Oc1cccc2ccccc12	none
CCCCOC(=O)c1ccc(NC(=S)NC(=O)c2c(Br)c(C)nn2C)cc1	none
O=C(O)c1ccc(CP(=O)(c2ccccc2)c2ccccc2)cc1	none
CC1=CC(C)(C)N2C(=O)C3(C(C#N)=C(N)Oc4cc(O)ccc43)c3c(C)c(C)cc1c32 (stereo not given)	KCNK3 inh -8.9 | KCNK3 inh conf 81 | KCNK3 uninduced 0.16
Cc1cccc(OCC(=O)NCCNC(=O)c2ccco2)c1	none
COc1cccc(-c2c(C(=O)N/N=C(\C)c3cccs3)nnn2-c2nonc2N)c1	none
CC(C)CCN1C(=O)C2(OCCCO2)c2cc(Cl)ccc21	none
Cc1nn(CCCC(=O)Nc2cc(Oc3ccccc3)cc([N+](=O)[O-])c2)c(C)c1[N+](=O)[O-]	KCNK3 inh -8.8 | KCNK3 inh conf 124 | KCNK3 uninduced 0.14
C(=N\N(c1ccccc1)c1ccccc1)/c1ccccn1	KCNK3 inh -9.9 | KCNK3 inh conf 133 | KCNK3 uninduced 0.12
Fc1ccccc1/C=C1\CCCC2=C1NC(=S)NC2c1ccccc1F (stereo not given)	KCNK3 inh -9.04 | KCNK3 inh conf 101.3 | KCNK3 uninduced inactive
Clc1cccc(CN2CCc3c([nH]c4ccccc34)C2)c1	none
CCOC(=O)C1=C(C)N=c2s/c(=C\c3ccc(OCC(=O)O)c(OC)c3)c(=O)n2C1c1ccc(OC)cc1 (stereo not given)	none
COc1ccc(OC)c(NC(=O)CN2C(=O)COc3ccc(S(=O)(=O)N4CCCC4)cc32)c1	KCNK3 inh -10 | KCNK3 inh conf 96 | KCNK3 uninduced inactive
CC(C)(C)c1ccc(Cn2nnc3c(=O)[nH]c(C4CCN(C(=O)c5ccco5)CC4)nc32)cc1	KCNK3 inh -8.94 | KCNK3 inh conf 121.7 | KCNK3 uninduced 0.146
N#CCC(=O)Nc1ccc(C(=O)Nc2cccc(S(N)(=O)=O)c2)cc1	none
O=C(Cc1cccs1)Nc1ccc(F)cc1	none
c1ccc(-n2cnnc2SCc2cn3ccsc3n2)cc1	none
CSc1cccc(NC(=O)COC(=O)C2CCN(S(=O)(=O)c3ccccc3)CC2)c1	none (no result: hERG rescue, KCNQ1 block, KCNQ1 pot, Kir21 inh, KCNK9 block)
CCN(CC)S(=O)(=O)c1ccc(C)c(NC(=S)N2CCN(C/C=C/c3ccccc3)CC2)c1	KCNK3 inh -11 | KCNK3 inh conf 101 | KCNK3 uninduced inactive
O=C(NC12CC3CC(CC(C3)C1)C2)N1CCN(c2nc(-c3ccccc3)cs2)CC1	KCNK9 block -6.7 | KCNK3 inh conf 104 | KCNK3 uninduced inactive
O=C(NC1CC2CCC(C1)N2Cc1ccccc1)c1ccccc1Br (stereo not given)	none
C=C(CN(C)C)C(=O)c1cc(C)ccc1C	none (no result: hERG rescue, KCNQ1 block, KCNQ1 pot, Kir21 inh, KCNK9 block)

Screening data from PubChem.
